Assay [1] deals with SAOS-2. The assay is described as follows: Antiapoptotic activity against human Saos2 cells assessed as cell recovery at 5 uM after 24 hrs by flow cytometry. In kind it is functional. (In general: A flow cytometer gives signals particle by particle.)
The subject of assay [2] is SAOS-2. The assay is described as follows: Inhibition of apoptosome activity in human Saos2 cells assessed as inhibition of caspase 3 at 5 uM after 24 hrs by fluorimetric DEVDase assay. The assay is classed as functional. The note with it: SAOS-2, 24 h. The essentials:
(§1)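 Apoptosis was induced with doxorubicin in PBS (HeLa 2 µg/mL, 3 × 10⁵ cells/plate; U-2 OS 2.5 µg/mL, 3.5 × 10⁵ cells/plate) or with doxycycline 2 µg/mL (Saos-2, tet-ON Bax, 2 × 10⁵ cells/plate). Compound was added 30 min later at 5 µM, and cells were harvested at 24, 48 or 72 h. Lysis was by PIPES/KCl/EDTA/MgCl₂/DTT buffer with three freeze-thaw cycles. Protein was equalized by BCA, then 20 µM Ac-DEVD-afc was added in PBS with 10% glycerol, 0.1 mM EDTA and 2 mM DTT. Fluorescence was read at 37 °C (ex 400, em 508 nm) as ΔFU/min; mean ± SE, n > 3.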

For assay [3], the system named is U-937. The assay can be described thus: Cytotoxicity against human U937 cells after 24 hrs by MTT assay. In kind it is functional, cell-based. Summed up:
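U937 cells in RPMI 1640 with 10% FCS and 2 mM L-glutamine were seeded at 2.5 × 10³ or 4 × 10³ cells/well and settled for 24 h. Filter-sterilized compounds were added at final 1, 5 and 10 µM (polymer conjugate at 20, 50 and 100 µM drug equivalent) for 19 h. MTT was then added for a further 5 h, giving 24 h total exposure. Formazan was dissolved in DMSO and read at 570 nm; mean ± SE, n > 3.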
Background: Tetrazolium assays rely on reduction of a dye to a coloured formazan, in cell work by metabolically active cells.

Assay [4] deals with U2OS. The assay can be described thus: Inhibition of apoptosome activity in human U2OS cells assessed as inhibition of caspase 3 at 5 uM after 48 hrs by fluorimetric DEVDase assay. The assay is classed as functional. Summed up: as §1
Assay [5] has as its system SAOS-2. The assay is described as follows: Antiapoptotic activity against human Saos2 cells assessed as inhibition of doxycyclin-induced cell death at 1 uM by flow cytometry. In kind it is functional.
The test system of assay [6] is SAOS-2. The assay is described as follows: Antiapoptotic activity against human Saos2 cells assessed as inhibition of doxycyclin-induced cell death after 24 hrs by flow cytometry. The assay is classed as functional, cell-based.
Assay [7] deals with HeLa. The assay is described as follows: Inhibition of apoptosome activity in human HeLa cells assessed as inhibition of caspase 3 at 5 uM after 48 hrs by fluorimetric DEVDase assay. The assay is classed as functional. The essentials:
as §1

A further assay has as its system A549. The assay is described as follows: Antiapoptotic activity against human A549 cells assessed as inhibition of doxorubicin-induced cell death after 24 hrs by flow cytometry. The assay is classed as functional, cell-based.
Assay [8] concerns U2OS. The assay is described as follows: Antiapoptotic activity against human U2OS cells assessed as inhibition of doxorubicin-induced cell death after 24 hrs by flow cytometry. In kind it is functional, cell-based.
Assay [9] concerns HeLa. The assay can be described thus: Antiapoptotic activity against human HeLa cells assessed as inhibition of doxorubicin-induced cell death after 24 hrs by flow cytometry. The assay is classed as functional, cell-based.
Assay [10] has as its system U2OS. The assay can be described thus: Antiapoptotic activity against human U2OS cells assessed as inhibition of doxorubicin-induced cell death by flow cytometry. In kind it is functional, cell-based.
In assay [11] the test system is SAOS-2. The assay is described as follows: Inhibition of apoptosome activity in human Saos2 cells assessed as inhibition of caspase 3 after 24 hrs by fluorimetric DEVDase assay. The assay is classed as functional, cell-based.
Assay [12] relates to U-937. The assay can be described thus: Antiapoptotic activity against human U937 cells assessed as inhibition of doxorubicin-induced cell death after 24 hrs by flow cytometry. The assay is classed as functional, cell-based.

This note sets out measurements from ChEMBL document CHEMBL1140739, “Modulation of cellular apoptosis with apoptotic protease-activating factor 1 (Apaf-1) inhibitors” (2008).

For orientation: inhibition means the drop in the measured response relative to a control, in per cent.

The source made the active and inactive calls. No cut-off for these calls is given here. Starred links: 1 amine or outer side, 2 acyl side, 3 side chain; linkers in the order of their positions; H or OH if unused. Non-standard residues stand in square brackets, D forms with d. Residues, ends and D or L forms follow the SMILES beside them. N(2,4-Cl2-phenethyl)Gly = O=C(O)CNCCc1ccc(Cl)cc1Cl; X1 = O=C(CN(CCC(c1ccccc1)c1ccccc1)[*:1])[*:2]

For `NC(=O)CN(CC1CCCO1)C(=O)C1CC(=O)N(CCc2ccc(Cl)cc2Cl)CC(=O)N1CCC(c1ccccc1)c1ccccc1` (stereo unspecified), in the assay on SAOS-2 [1], the Activity came to 9%.

Regarding `CCCCN(CC(N)=O)C(=O)C1CC(=O)N(CCc2ccc(Cl)cc2Cl)CC(=O)N1CCC(c1ccccc1)c1ccccc1` (stereo unspecified), in the assay on SAOS-2 [1], the Activity is reported as 2%. The inhibition at 5 µM in the assay on SAOS-2 [2] is 45%.

In the case of `NC(=O)CN(CCc1ccc(Cl)cc1Cl)C(=O)C1CC(=O)N(CCc2ccc(Cl)cc2Cl)CC(=O)N1CCC(c1ccccc1)c1ccccc1` (stereo unspecified), the results for the Activity entry in the assay on U-937 [3] and in the assay with SAOS-2 [1] were “Not toxic” and 50%, respectively. The figures for the inhibition at 5 µM in the assay on U2OS [4], in the assay on HeLa [7] and in the assay with SAOS-2 [2] were 50%, 60% and 53%, respectively. Also, the inhibition at 1 µM with SAOS-2 [5] turned out to be 60%. Further, the result in the assay with SAOS-2 [6], in the assay on A549, in the assay with U2OS [8], in the assay on HeLa [9], in the assay with U2OS [10] and in the assay on SAOS-2 [11] was Active. Moreover, the outcome with U-937 [12] was Active.

Consider `CC[C@H](C)[C@H](NC(=O)[C@H](CCCCN)NC(=O)[C@@H](NC(=O)[C@H](CCC(N)=O)NC(=O)[C@@H](N)CCCNC(=N)N)[C@@H](C)CC)C(=O)N[C@@H](Cc1c[nH]c2ccccc12)C(=O)N[C@@H](Cc1ccccc1)C(=O)N[C@@H](CCC(N)=O)C(=O)N[C@@H](CC(N)=O)C(=O)N[C@@H](CCCNC(=N)N)C(=O)N[C@@H](CCCNC(=N)N)C(=O)N[C@@H](CCSC)C(=O)N[C@@H](CCCCN)C(=O)N[C@@H](Cc1c[nH]c2ccccc12)C(=O)N[C@@H](CCCCN)C(=O)N[C@@H](CCCCN)C(=O)NCC(=O)NCC(=O)N(CCc1ccc(Cl)cc1Cl)CC(=O)N(CCC(c1ccccc1)c1ccccc1)CC(=O)N(CCc1ccc(Cl)cc1Cl)CC(N)=O`, for which the Activity result in the assay with U-937 [3] was “Toxic”.

In the case of `CC(=O)NCCN(CC(N)=O)C(=O)C1CC(=O)N(CCc2ccc(Cl)cc2Cl)CC(=O)N1CCC(c1ccccc1)c1ccccc1` (stereo unspecified), the Activity in the assay with SAOS-2 [1] is given as 12%. The inhibition at 5 µM in the assay on SAOS-2 [2] amounted to 21%.

Consider `COc1ccccc1CCN(CC(N)=O)C(=O)C1CC(=O)N(CCc2ccc(Cl)cc2Cl)CC(=O)N1CCC(c1ccccc1)c1ccccc1` (stereo unspecified), for which the Activity in the assay with SAOS-2 [1] was 41%. Also, the inhibition at 5 µM in the assay on SAOS-2 [2] stood at 1%.

As to `CC(C)C[C@H](NC(=O)[C@H](C)NC(=O)[C@H](CCCCN)NC(=O)[C@@H](NC(=O)[C@@H](N)CS)[C@@H](C)O)C(=O)NCC(=O)N[C@@H](CS)C(=O)NCC(=O)NCC(=O)N[C@@H](Cc1ccc(O)cc1)C(=O)NCC(=O)N[C@@H](CCCNC(=N)N)C(=O)N[C@@H](CCCCN)C(=O)N[C@@H](CCCCN)C(=O)N[C@@H](CCCNC(=N)N)C(=O)N[C@@H](CCCNC(=N)N)C(=O)N[C@@H](CCC(N)=O)C(=O)N[C@@H](CCCNC(=N)N)C(=O)N[C@@H](CCCNC(=N)N)C(=O)N[C@@H](CCCNC(=N)N)C(=O)N(CCc1ccc(Cl)cc1Cl)CC(=O)N(CCC(c1ccccc1)c1ccccc1)CC(=O)N(CCc1ccc(Cl)cc1Cl)CC(N)=O` (H-CTKALGCGGYGRKKRRQRRR[N(2,4-Cl2-phenethyl)Gly][X1][N(2,4-Cl2-phenethyl)Gly]-NH2), the Activity entry with U-937 [3] is “Toxic”. In the assay on U2OS [10], the outcome was inactive.

Consider `NC(=O)CN(C(=O)C1CC(=O)N(CCc2ccc(Cl)cc2Cl)CC(=O)N1CCC(c1ccccc1)c1ccccc1)C1CC1` (stereo unspecified), for which the Activity in the assay on SAOS-2 [1] was 10%. The inhibition at 5 µM with SAOS-2 [2] is 16%.

Consider `NC(=O)CN(CCc1ccccc1F)C(=O)C1CC(=O)N(CCc2ccc(Cl)cc2Cl)CC(=O)N1CCC(c1ccccc1)c1ccccc1` (stereo unspecified), for which the Activity with SAOS-2 [1] came out at 16%. Further, in the assay on SAOS-2 [2], the inhibition at 5 µM is 51%.

For `NC(=O)CN(CCc1ccc(Cl)cc1)C(=O)C1CC(=O)N(CCc2ccc(Cl)cc2Cl)CC(=O)N1CCC(c1ccccc1)c1ccccc1` (stereo unspecified), the Activity in the assay on SAOS-2 [1] was 23%. In addition, the inhibition at 5 µM in the assay with SAOS-2 [2] amounted to 2%.

On to `NC(=O)CN(CCc1ccc(F)cc1)C(=O)C1CC(=O)N(CCc2ccc(Cl)cc2Cl)CC(=O)N1CCC(c1ccccc1)c1ccccc1` (stereo unspecified), for which the Activity in the assay with SAOS-2 [1] is given as 57%. Besides, the inhibition at 5 µM with SAOS-2 [2] was determined as 34%.
